Assay [1] deals with KCL-22. Description: Cytotoxicity against human KCL22 cells assessed as cell viability at 1 uM after 48 hrs by MTS assay relative to control. It counts as functional. The settings on record: for viability at 1 µM: Homo sapiens, KCL-22, 48 h, read-out: Activity. In short, it runs like this:
(§1)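 Single-concentration screen: KCL-22 cells, or KCL-22 cells expressing T315I mutant Bcr-Abl, grown in RPMI-1640 with 10% FBS. Cells were seeded at 10 000/well, held overnight at 37 °C in 5% CO2, then exposed to 1 μM compound for 48 h, with DMSO as vehicle control. Viability was read by MTS tetrazolium-to-formazan conversion, absorbance 490 nm, in triplicate.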
On the technique in general: Tetrazolium assays rely on reduction of a dye to a coloured formazan, in cell work by metabolically active cells.

The test system of assay [2] is KCL-22. As to the kind of experiment: Cytotoxicity against human KCL22 cells harboring ABL1 T315I mutant assessed as cell viability at 1 uM after 48 hrs by MTS assay relative to control. The settings on record: for viability at 1 µM: Homo sapiens, KCL-22, 48 h, read-out: Activity. It counts as functional. The method in brief:
as §1

Assay [3] concerns the target Tyrosine-protein kinase ABL1 (Homo sapiens, UniProt P00519). As to the kind of experiment: Inhibition of recombinant ABL1 (unknown origin) after 120 mins in presence of [33P]ATP.
Assay [4] concerns the target Tyrosine-protein kinase ABL1 (Homo sapiens, UniProt P00519, T315I). As to the kind of experiment: Inhibition of recombinant ABL1 T315I mutant (unknown origin) after 120 mins in presence of [33P]ATP.
The target of assay [5] is Proto-oncogene tyrosine-protein kinase Src (Homo sapiens, UniProt P12931). As to the kind of experiment: Inhibition of recombinant c-Src (unknown origin) after 120 mins in presence of [33P]ATP.
Proto-oncogene tyrosine-protein kinase Src, sequence (P12931 2-536 limits assumed): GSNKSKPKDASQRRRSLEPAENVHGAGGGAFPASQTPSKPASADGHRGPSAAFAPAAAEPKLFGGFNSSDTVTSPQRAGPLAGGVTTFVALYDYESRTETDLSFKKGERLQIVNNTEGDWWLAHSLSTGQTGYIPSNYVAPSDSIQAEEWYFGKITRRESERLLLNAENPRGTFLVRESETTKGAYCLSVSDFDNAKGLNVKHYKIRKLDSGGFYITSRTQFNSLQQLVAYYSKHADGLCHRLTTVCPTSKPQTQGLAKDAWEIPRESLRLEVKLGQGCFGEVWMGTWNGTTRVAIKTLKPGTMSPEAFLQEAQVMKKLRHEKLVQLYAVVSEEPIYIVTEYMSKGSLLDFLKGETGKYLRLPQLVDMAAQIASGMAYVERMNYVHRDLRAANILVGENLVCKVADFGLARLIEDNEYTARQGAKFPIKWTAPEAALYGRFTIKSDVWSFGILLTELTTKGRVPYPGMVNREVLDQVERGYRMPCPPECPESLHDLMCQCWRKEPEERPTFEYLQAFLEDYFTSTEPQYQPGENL
The target in assay [6] is Tyrosine-protein kinase JAK2 (Homo sapiens, UniProt O60674). Description: Inhibition of recombinant JAK2 (unknown origin) after 120 mins in presence of [33P]ATP.
Tyrosine-protein kinase JAK2, sequence (O60674 whole entry): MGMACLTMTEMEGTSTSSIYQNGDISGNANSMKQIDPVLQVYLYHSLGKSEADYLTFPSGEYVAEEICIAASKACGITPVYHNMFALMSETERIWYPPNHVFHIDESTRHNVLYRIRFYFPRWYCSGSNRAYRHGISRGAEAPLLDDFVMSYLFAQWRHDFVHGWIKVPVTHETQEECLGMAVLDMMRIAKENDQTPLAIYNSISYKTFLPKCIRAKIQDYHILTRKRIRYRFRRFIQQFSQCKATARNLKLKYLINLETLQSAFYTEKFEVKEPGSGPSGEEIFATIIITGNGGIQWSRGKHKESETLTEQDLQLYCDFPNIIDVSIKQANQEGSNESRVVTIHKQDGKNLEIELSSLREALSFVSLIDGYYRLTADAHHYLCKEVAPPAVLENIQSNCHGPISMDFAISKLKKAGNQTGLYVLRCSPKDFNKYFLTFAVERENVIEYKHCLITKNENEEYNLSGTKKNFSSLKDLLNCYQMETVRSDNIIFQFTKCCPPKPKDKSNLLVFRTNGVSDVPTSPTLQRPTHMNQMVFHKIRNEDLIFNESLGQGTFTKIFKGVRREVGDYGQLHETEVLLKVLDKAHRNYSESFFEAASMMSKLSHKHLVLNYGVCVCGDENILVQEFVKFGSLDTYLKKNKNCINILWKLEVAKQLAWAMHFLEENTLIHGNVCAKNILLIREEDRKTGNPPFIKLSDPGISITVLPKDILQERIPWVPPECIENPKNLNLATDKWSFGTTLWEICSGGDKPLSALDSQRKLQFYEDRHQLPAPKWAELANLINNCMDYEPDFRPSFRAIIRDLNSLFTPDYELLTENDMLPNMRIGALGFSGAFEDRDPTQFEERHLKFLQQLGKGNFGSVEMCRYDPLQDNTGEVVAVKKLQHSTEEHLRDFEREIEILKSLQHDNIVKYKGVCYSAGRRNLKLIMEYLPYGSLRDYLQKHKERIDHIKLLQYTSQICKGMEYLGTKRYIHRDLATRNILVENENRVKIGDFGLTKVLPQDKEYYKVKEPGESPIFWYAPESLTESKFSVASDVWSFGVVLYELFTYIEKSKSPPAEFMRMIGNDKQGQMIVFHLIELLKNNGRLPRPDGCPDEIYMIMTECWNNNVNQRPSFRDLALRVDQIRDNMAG
Another assay has as its target T1, Aurora kinase A (Homo sapiens, UniProt O14965).
T1 sequence (O14965 whole entry): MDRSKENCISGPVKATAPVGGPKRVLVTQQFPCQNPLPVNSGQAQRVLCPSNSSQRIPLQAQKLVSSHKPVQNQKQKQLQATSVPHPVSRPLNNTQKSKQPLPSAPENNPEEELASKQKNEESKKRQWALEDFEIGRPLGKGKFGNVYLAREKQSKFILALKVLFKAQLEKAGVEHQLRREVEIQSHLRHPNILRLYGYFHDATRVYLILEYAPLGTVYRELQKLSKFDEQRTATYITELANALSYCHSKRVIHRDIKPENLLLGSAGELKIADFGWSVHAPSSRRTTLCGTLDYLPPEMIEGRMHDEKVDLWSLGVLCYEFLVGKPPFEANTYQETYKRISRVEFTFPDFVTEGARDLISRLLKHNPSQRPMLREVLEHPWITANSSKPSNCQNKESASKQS
As to the kind of experiment: Inhibition of recombinant Aurora A (unknown origin) after 120 mins in presence of [33P]ATP.

Assay [7] has as its system KCL-22. Description: Cytotoxicity against human KCL22 cells assessed as reduction in cell viability after 48 hrs by MTS assay. It counts as functional, cell-based.
The subject of assay [8] is KCL-22. As to the kind of experiment: Cytotoxicity against human KCL22 cells harboring ABL1 T315I mutant assessed as reduction in cell viability after 48 hrs by MTS assay. It counts as functional, cell-based. The settings on record: KCL-22, 48 h.
Assay [9] has as its system KCL-22. As to the kind of experiment: Cytotoxicity against human KCL22 cells assessed as reduction in cell viability at 1 uM after 48 hrs by MTS assay. It counts as functional, cell-based. The method in brief: as §1
For assay [10], the system named is KCL-22. As to the kind of experiment: Cytotoxicity against human KCL22 cells harboring ABL1 T315I mutant assessed as reduction in cell viability at 1 uM after 48 hrs by MTS assay. It counts as functional, cell-based. The method in brief: as §1

Structures are written as SMILES. The source made the active and inactive calls. No rule for the calls is given here.

Broadly, the IC50 is the midpoint of a concentration-inhibition curve.

Consider `CN1C(=O)/C(=C2\Nc3ccccc3\C2=N/O)c2ccc(Br)cc21`, for which the viability at 1 µM in the assay on KCL-22 [1] and with KCL-22 [2] was greater than 50% throughout.

Consider `O=C1Nc2cc(Br)ccc2/C1=C1/Nc2ccccc2C1=O`, for which the viability at 1 µM in the assay with KCL-22 [1] and in the assay on KCL-22 [2] was greater than 50% each time.

As for `CN(CCO/N=C1/C(=C2/C(=O)Nc3cc(Br)ccc32)Nc2ccccc21)CC(O)CO` (configuration not stated) [listing 1 of 2 here], the viability at 1 µM in the assay on KCL-22 [1] and in the assay on KCL-22 [2] was less than 50% in each case. The half-inhibitory concentration (IC50) in assay [3] was 0.0102 µM; in assay [4], 0.194 µM; in assay [5] it was 0.00061 µM; in assay [6] it was 0.589 µM.

As for `O=C1Nc2cc(Br)ccc2/C1=C1/Nc2ccccc2/C1=N\OCCN1CCCC1` [listing 1 of 2 here], the viability at 1 µM in the assay with KCL-22 [1] and in the assay on KCL-22 [2] was less than 50% each time. For the same compound, the IC50 in assay [4] was determined as 5.94 µM; on Aurora kinase A, 0.175 µM; in [5] it was 0.0022 µM; in assay [6] it was 4.41 µM.

As for `O=C1Nc2cc(Br)ccc2/C1=C1/Nc2ccccc2/C1=N\OCCN1CCN(CCOCCO)CC1` [listing 1 of 2 here], the viability at 1 µM was greater than 50% with KCL-22 [1] and less than 50% in the assay with KCL-22 [2].

As for `CCN(CC)C(=O)O/N=C1/C(=C2/C(=O)Nc3cc(Br)ccc32)Nc2ccccc21`, the viability at 1 µM in the assay with KCL-22 [1] and with KCL-22 [2] was greater than 50% in each case.

Turning to `O=C1Nc2cc(Br)ccc2/C1=C1/Nc2ccccc2/C1=N\OCCN1CCNCC1` [listing 1 of 2 here], the viability at 1 µM in the assay with KCL-22 [1] and in the assay with KCL-22 [2] was less than 50% in each case. Further, the IC50 is 0.33 µM in the assay with KCL-22 [7] (kcl-22); 0.43 µM with KCL-22 [8]; 0.00087 µM in assay [3]; 0.0094 µM in [4]; 0.0071 µM at Aurora kinase A; less than 0.0005 µM in assay [5]. For the same compound, in [6], the IC50 was found to be 0.224 µM.

As to `O=C1Nc2cc(Br)ccc2/C1=C1/Nc2ccccc2/C1=N\O` [6BIO], the viability at 1 µM in the assay with KCL-22 [1] and with KCL-22 [2] was greater than 50% in each case.

As for `CC(=O)c1ccc(NC(=O)O/N=C2/C(=C3/C(=O)Nc4cc(Br)ccc43)Nc3ccccc32)cc1`, the viability at 1 µM in the assay with KCL-22 [1] and in the assay with KCL-22 [2] was greater than 50% throughout.

For the compound `CN1CCN(CCO/N=C2/C(=C3/C(=O)Nc4cc(Br)ccc43)Nc3ccccc32)CC1` [listing 1 of 2 here], the viability at 1 µM with KCL-22 [1] is less than 50%; in the assay with KCL-22 [2], greater than 50%. Moreover, in the assay with KCL-22 [7] (kcl-22), the half-maximal inhibitory concentration (IC50) came out at 0.5 µM.

With `O=C1Nc2cc(Br)ccc2/C1=C1/Nc2ccccc2/C1=N\OCCN1CCN(CCO)CC1` [listing 1 of 2 here], the Activity was less than 50% in the assay on KCL-22 [1] and greater than 50% in the assay with KCL-22 [2]. Further, in the assay on KCL-22 [7] (Homo sapiens, KCL-22, 48 h), the IC50 stood at 0.83 µM.

Regarding `N#Cc1ccc(NC(=O)O/N=C2/C(=C3/C(=O)Nc4cc(Br)ccc43)Nc3ccccc32)cc1`, the viability at 1 µM with KCL-22 [1] and with KCL-22 [2] was greater than 50% throughout.

For the compound `O=C1Nc2cc(Br)ccc2/C1=C1/Nc2ccccc2/C1=N\OCCN1CCCC1` [listing 2 of 2 here], the Activity in the assay with KCL-22 [1] and in the assay on KCL-22 [2] was less than 50% throughout. Moreover, the IC50 in assay [3] was 0.106 µM; in assay [4], 4.56 µM; at Aurora kinase A, 0.079 µM; in assay [5], 0.0049 µM; in assay [6], 7.46 µM.

Take `CCCCCNC(=O)O/N=C1/C(=C2/C(=O)Nc3cc(Br)ccc32)Nc2ccccc21`: the viability at 1 µM in the assay on KCL-22 [1] and with KCL-22 [2] was greater than 50% in each case.

As for `CC(=O)O/N=C1/C(=C2/C(=O)Nc3cc(Br)ccc32)Nc2ccccc21` [6-BROMOINDIRUBIN-3'-ACETOXIME], the viability at 1 µM in the assay with KCL-22 [1] and with KCL-22 [2] was greater than 50% each time.

For the compound `O=C1Nc2cc(Br)ccc2/C1=C1/Nc2ccccc2/C1=N\OCCN1CCNCC1` [listing 2 of 2 here], the Activity is less than 50% in the assay with KCL-22 [1] and greater than 50% in the assay with KCL-22 [2]. In addition, in the assay on KCL-22 [7] (kcl-22), the 50% inhibitory concentration (IC50) was 0.78 µM.

In the case of `O=C1Nc2cc(Br)ccc2/C1=C1/Nc2ccccc2/C1=N\OCC(O)CO` (configuration not stated), the figures for the viability at 1 µM with KCL-22 [1] and in the assay on KCL-22 [2] were less than 50% and greater than 50%, respectively. Besides, in the assay with KCL-22 [7] (Homo sapiens, KCL-22, 48 h), the IC50 amounted to 0.75 µM.

On to `CN1CCN(CCO/N=C2/C(=C3/C(=O)Nc4cc(Br)ccc43)Nc3ccccc32)CC1` [listing 2 of 2 here], for which the Activity in the assay on KCL-22 [1] is on record as less than 50%; in the assay on KCL-22 [2] it was greater than 50%. Moreover, the IC50 with KCL-22 [7] (Homo sapiens, KCL-22, 48 h) turned out to be 0.9 µM.

For `O=C1Nc2cc(Br)ccc2/C1=C1/Nc2ccccc2/C1=N\OCCN1CCN(CCO)CC1` [listing 2 of 2 here], the viability at 1 µM with KCL-22 [1] and in the assay with KCL-22 [2] was greater than 50% throughout.

`O=C(NC(Cl)(Cl)Cl)O/N=C1/C(=C2/C(=O)Nc3cc(Br)ccc32)Nc2ccccc21`: the viability at 1 µM with KCL-22 [1] and with KCL-22 [2] was greater than 50% in each case.

On to `COCCN1CCN(CCO/N=C2/C(=C3/C(=O)Nc4cc(Br)ccc43)Nc3ccccc32)CC1` [listing 1 of 2 here], for which the Activity in the assay with KCL-22 [1] is greater than 50%; in the assay with KCL-22 [2] it was less than 50%. The half-inhibitory concentration (IC50) is 0.468 µM in assay [3]; greater than 10 µM in assay [4]; 0.33 µM on Aurora kinase A; 0.0017 µM in assay [5]; greater than 10 µM in [6].

Regarding `CN(CCO/N=C1/C(=C2/C(=O)Nc3cc(Br)ccc32)Nc2ccccc21)CC(O)CO` (configuration not stated) [listing 2 of 2 here], the Activity in the assay on KCL-22 [1] and with KCL-22 [2] was less than 50% each time. Further, the IC50 in [3] was 0.0072 µM; in [4], 0.178 µM; at Aurora kinase A it was 0.0097 µM; in assay [5], less than 0.0005 µM; in assay [6], 0.551 µM.

`O=C1Nc2cc(Br)ccc2/C1=C1/Nc2ccccc2/C1=N\OCCN1CCN(CCOCCO)CC1` [listing 2 of 2 here]: the Activity with KCL-22 [1] and in the assay on KCL-22 [2] was greater than 50% in each case. Moreover, the IC50 in [3] is 0.0341 µM; in assay [4] it was 5.16 µM; on Aurora kinase A, 0.0149 µM; in assay [5], 0.00083 µM; in assay [6] it was greater than 10 µM.

Take `COCCN1CCN(CCO/N=C2/C(=C3/C(=O)Nc4cc(Br)ccc43)Nc3ccccc32)CC1` [listing 2 of 2 here]: the viability at 1 µM in the assay on KCL-22 [1] was greater than 50%; in the assay on KCL-22 [2], less than 50%. The IC50 in assay [3] was 3.44 µM; in assay [4], greater than 10 µM; at Aurora kinase A, greater than 10 µM; in assay [5], 0.0039 µM; in assay [6], greater than 10 µM.

For the compound `COC(=O)c1ccc2c(c1)NC(=C1\C(=O)Nc3c(Br)cccc31)/C2=N/OCCN1CCNCC1`, the result in the assay on KCL-22 [9] and with KCL-22 [10] was inactive.

Turning to `COC(=O)c1ccc2c(c1)NC(=C1\C(=O)Nc3c(Br)cccc31)/C2=N/O`, the result with KCL-22 [9] and with KCL-22 [10] was inactive.

Source of the values: ChEMBL document CHEMBL4041496, “Natural-Based Indirubins Display Potent Cytotoxicity toward Wild-Type and T315I-Resistant Leukemia Cell Lines” (J Nat Prod, 2016).
